Data taken from ChEMBL document CHEMBL3351895, “Cytotoxicity of synthesized 1,4-naphthoquinone analogues on selected human cancer cell lines” (Bioorg Med Chem, 2014).

Experiments:
[1] = Cytotoxicity against human SNO cells assessed as cell survival after 48 hrs by XTT assay
[2] = tested on: DU-145; experiment: Cytotoxicity against human DU145 cells assessed as cell survival after 48 hrs by XTT assay; conditions: DU-145, 48 h
[3] = tested on: HeLa; experiment: Cytotoxicity against human HeLa cells assessed as cell survival after 48 hrs by XTT assay
[4] = tested on: MCF7; experiment: Cytotoxicity against human MCF7 cells assessed as cell survival after 48 hrs by XTT assay; conditions: MCF7, 48 h
[5] = Cell cycle arrest in human U937 cells assessed as accumulation at G0/G1 phase at 2 ug/ml after 48 hrs by propidium iodide staining-based flow cytometric analysis (reference value: 54.6%); format: functional; conditions: U-937
In short: (§1)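 U937 cells in complete RPMI 1640 (10% FBS, 25 mM HEPES, 2 mM glutamine) seeded at 2 × 10^6 cells/ml in flasks, recovered 24 h, then treated with compounds in DMSO (2 µg/ml). Cisplatin (10 µM) served as positive control and DMSO as negative control. Cells were harvested at 24 or 48 h and stained with propidium iodide. Phase percentages were gated on singlet cells by flow cytometry. Three independent experiments.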

[6] = Cell cycle arrest in human U937 cells assessed as accumulation at S phase at 2 ug/ml after 24 hrs by propidium iodide staining-based flow cytometric analysis (reference value: 30.7%); format: functional; conditions: U-937
In short: as §1

[7] = Cell cycle arrest in human U937 cells assessed as accumulation at G0/G1 phase at 2 ug/ml after 24 hrs by propidium iodide staining-based flow cytometric analysis (reference value: 41.7%); format: functional; conditions: U-937
In short: as §1

[8] = Cell cycle arrest in human U937 cells assessed as accumulation at subG1 phase at 2 ug/ml after 48 hrs by propidium iodide staining-based flow cytometric analysis (reference value: 1.1%); format: functional; conditions: U-937
In short: as §1

[9] = Cell cycle arrest in human U937 cells assessed as accumulation at S phase at 2 ug/ml after 48 hrs by propidium iodide staining-based flow cytometric analysis (reference value: 25.7%); format: functional; conditions: U-937
In short: as §1

[10] = Cell cycle arrest in human U937 cells assessed as accumulation at subG1 phase at 2 ug/ml after 24 hrs by propidium iodide staining-based flow cytometric analysis (reference value: 15.1%); format: functional; conditions: U-937
In short: as §1

[11] = Cell cycle arrest in human U937 cells assessed as accumulation at G2/M phase at 2 ug/ml after 48 hrs by propidium iodide staining-based flow cytometric analysis (reference value: 16.6%); format: functional; conditions: U-937
In short: as §1

[12] = tested on: U-937; experiment: Induction of apoptosis in human U937 cells assessed as caspase 3/7 activation at 2 ug/ml after 24 hrs by fluorescence reader relative to control; format: functional
In short: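 U937 cells (2 × 10^6/ml, 24 h recovery) were exposed for 24 h to compounds in DMSO (2 µg/ml), with cisplatin 10 µM and DMSO controls. Cells were pelleted and resuspended in RPMI, at least 2 × 10^5 cells per well. (DEVD)2 substrate was added and cells incubated 2 h at 37 °C, 5% CO2, resuspended every 20 min. Fluorescence was read at 544/590 and 544/620 nm.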

[13] = Cell cycle arrest in human U937 cells assessed as accumulation at G2/M phase at 2 ug/ml after 24 hrs by propidium iodide staining-based flow cytometric analysis (reference value: 12.5%); format: functional; conditions: U-937
In short: as §1

[14] = tested on: PBMC; experiment: Cytotoxicity against human PBMC assessed as cell survival after 24 hrs by fluorescence assay
[15] = tested on: U-937; experiment: Cytotoxicity against human U937 cells assessed as cell survival after 24 hrs by XTT assay; format: functional, cell-based
[16] = tested on: U-937; experiment: Induction of apoptosis in human U937 cells assessed as late apoptotic cells at 2 ug/ml after 48 hrs by annexin V-FITC/propidium iodide staining-based flow cytometry (reference value: 11.7%); format: functional
[17] = tested on: U-937; experiment: Induction of apoptosis in human U937 cells assessed as necrotic cells at 2 ug/ml after 24 hrs by annexin V-FITC/propidium iodide staining-based flow cytometry (reference value: 24.7%); format: functional
[18] = tested on: U-937; experiment: Induction of apoptosis in human U937 cells assessed as late apoptotic cells at 2 ug/ml after 24 hrs by annexin V-FITC/propidium iodide staining-based flow cytometry (reference value: 3%); format: functional
[19] = tested on: U-937; experiment: Induction of apoptosis in human U937 cells assessed as early apoptotic cells at 2 ug/ml after 48 hrs by annexin V-FITC/propidium iodide staining-based flow cytometry (reference value: 5.7%); format: functional
[20] = tested on: U-937; experiment: Induction of apoptosis in human U937 cells assessed as necrotic cells at 2 ug/ml after 48 hrs by annexin V-FITC/propidium iodide staining-based flow cytometry (reference value: 1.4%); format: functional
[21] = tested on: U-937; experiment: Induction of apoptosis in human U937 cells assessed as early apoptotic cells at 2 ug/ml after 24 hrs by annexin V-FITC/propidium iodide staining-based flow cytometry (reference value: 6.3%); format: functional
[22] = tested on: U-937; experiment: Induction of apoptosis in human U937 cells assessed as viable cells at 2 ug/ml after 24 hrs by annexin V-FITC/propidium iodide staining-based flow cytometry (reference value: 66%); format: functional; conditions: U-937, 24 h, read-out: Activity
[23] = tested on: U-937; experiment: Induction of apoptosis in human U937 cells assessed as viable cells at 2 ug/ml after 48 hrs by annexin V-FITC/propidium iodide staining-based flow cytometry (reference value: 81.3%); format: functional; conditions: U-937, 48 h, read-out: Activity

Row | SMILES | IC50 [1] [µM] | IC50 [2] [µM] | IC50 [3] [µM] | IC50 [4] [µM] | also measured
1 | CCOc1cc(C)c(Cl)c2c1C(=O)C=CC2=O | 44.2 | 25.4 | 19 | 40 | 
2 | CC(=O)Oc1cc(C)c(Cl)c2c1C(=O)C=CC2=O | 28.8 | 25.5 | 26.2 | 37.9 | 
3 | CC(=O)Oc1cc(OC(C)=O)c2c(OC(C)=O)cc(C)cc2c1OC(C)=O | 25 | 64.6 | 22.4 | 82 | 
4 | CCOc1c(C)cc(Cl)c2c1C(=O)C=CC2=O | 37.3 | 26.2 | 33.2 | 32.2 | 
5 | Cc1cc(O)c2c(c1)C(=O)C(O)=CC2=O | 23.2 | 6.8 | 5.3 | 14.6 | Activity [5]: 65.1%; Activity [6]: 27.3%; Activity [7]: 53.4%; Activity [8]: 10.6%; Activity [9]: 16.1%; Activity [10]: 3%; Activity [11]: 7.3%; Activity [12]: 7.39%; Activity [13]: 15.5%; IC50 [14]: 54 µM
6 | COc1cccc2c1C(=O)c1c(O)c3c(c(O)c1C2=O)C[C@@](O)(C(=O)CO)C[C@@H]3O[C@H]1C[C@H](N)[C@H](O)[C@H](C)O1 [DOXORUBICIN] | 0.01 | 0.01 |  |  | 
7 | Cc1cc(O)c2c(c1Cl)C(=O)C=CC2=O | 17.2 | 29.5 | 13.5 | 15.7 | Activity [15]: Not toxic; Activity [5]: 30.2%; Activity [6]: 16.2%; Activity [7]: 60.9%; Activity [8]: 53.5%; Activity [9]: 10.5%; Activity [10]: 17.1%; Activity [11]: 5.4%; Activity [13]: 5.4%
8 | CC(=O)Oc1cc(OC(C)=O)c2c(OC(C)=O)c(C)cc(Cl)c2c1OC(C)=O | 53.5 | 81.6 | 27.9 | 57.5 | 
9 | COc1c(C)cc(Cl)c2c1C(=O)C=CC2=O | 44.9 | 36.5 | 41.5 | 16.2 | 
10 | Cc1ccc2c(c1O)C(=O)C=CC2=O | 19 | 15.4 | 16.4 | 15.3 | Activity [16]: 43.2%; Activity [17]: 28.3%; Activity [5]: 62.9%; Activity [6]: 14.2%; Activity [7]: 43%; Activity [18]: 31.4%; Activity [8]: 15%; Activity [19]: 6.4%; Activity [9]: 14.6%; Activity [10]: 33.8%; Activity [20]: 30.3%; Activity [21]: 24.8%; Activity [11]: 7%; viability at 2 µg/mL [22]: 15.5%; viability at 2 µg/mL [23]: 20.1%; Activity [12]: -5.14%; Activity [13]: 8.6%
11 | CC(=O)Oc1c(C)cc(Cl)c2c1C(=O)C=CC2=O | 28.6 | 12.5 | 21.8 | 18.7 | 
12 | CC(=O)Oc1cc(C)cc2c1C(=O)C=CC2=O | 28.1 | 24.1 | 17.2 | 14.7 | 
13 | Cc1cc(O)c2c(c1Br)C(=O)C=CC2=O | 14.9 | 46.3 | 11.3 | 15.5 | Activity [16]: 39%; Activity [15]: Not toxic; Activity [17]: 67.1%; Activity [5]: 53%; Activity [6]: 16.8%; Activity [7]: 63.3%; Activity [18]: 7%; Activity [8]: 13%; Activity [19]: 3.4%; Activity [9]: 28.8%; Activity [10]: 14.8%; Activity [20]: 53.8%; Activity [21]: 10%; Activity [11]: 17.7%; viability at 2 µg/mL [22]: 15.9%; viability at 2 µg/mL [23]: 3.8%; Activity [13]: 4.6%
14 | COc1cc(C)cc2c1C(=O)C=CC2=O | 22.5 | 30.7 | 21.1 | 15.3 | 
15 | Cc1cc(Cl)c2c(c1O)C(=O)C=CC2=O | 9.4 | 9.3 | 10.1 | 10 | Activity [16]: 36.1%; Activity [15]: Not toxic; Activity [17]: 49.6%; Activity [5]: 62.2%; Activity [6]: 11.4%; Activity [7]: 65.6%; Activity [18]: 28.3%; Activity [8]: 17.9%; Activity [19]: 1.9%; Activity [9]: 14.1%; Activity [10]: 18.1%; Activity [20]: 60.1%; Activity [21]: 17.1%; Activity [11]: 5.3%; viability at 2 µg/mL [22]: 5%; viability at 2 µg/mL [23]: 1.9%; Activity [13]: 4.5%
16 | CC(=O)Oc1cc(OC(C)=O)c2c(OC(C)=O)cc(C)c(Cl)c2c1OC(C)=O | 56.9 | 59.6 | 52.9 | 51.1 | 
17 | CCOc1cc(C)cc2c1C(=O)C=CC2=O | 25.3 | 15 | 29.7 | 23.7 | 
18 | Cc1cc(O)c2c(c1)C(=O)C=CC2=O [RAMENTACEONE] | 81.4 | 11.9 | 66.6 | 27.2 | IC50 [14]: 18.4 µM
19 | COc1cc(C)c(Cl)c2c1C(=O)C=CC2=O | 24.6 | 26.6 | 19.1 | 20.6 | 
